{"source": "ChEMBL document CHEMBL5120972", "about": "“Small-Molecule Inhibitors of the MLL1 CXXC Domain, an Epigenetic Reader of DNA Methylation” (ACS Med Chem Lett, 2022)", "key": {"[1]": {"molecular_target": "Histone-lysine N-methyltransferase 2A (Homo sapiens, UniProt Q03164)", "sequence (Q03164 1-2718 limits assumed)": "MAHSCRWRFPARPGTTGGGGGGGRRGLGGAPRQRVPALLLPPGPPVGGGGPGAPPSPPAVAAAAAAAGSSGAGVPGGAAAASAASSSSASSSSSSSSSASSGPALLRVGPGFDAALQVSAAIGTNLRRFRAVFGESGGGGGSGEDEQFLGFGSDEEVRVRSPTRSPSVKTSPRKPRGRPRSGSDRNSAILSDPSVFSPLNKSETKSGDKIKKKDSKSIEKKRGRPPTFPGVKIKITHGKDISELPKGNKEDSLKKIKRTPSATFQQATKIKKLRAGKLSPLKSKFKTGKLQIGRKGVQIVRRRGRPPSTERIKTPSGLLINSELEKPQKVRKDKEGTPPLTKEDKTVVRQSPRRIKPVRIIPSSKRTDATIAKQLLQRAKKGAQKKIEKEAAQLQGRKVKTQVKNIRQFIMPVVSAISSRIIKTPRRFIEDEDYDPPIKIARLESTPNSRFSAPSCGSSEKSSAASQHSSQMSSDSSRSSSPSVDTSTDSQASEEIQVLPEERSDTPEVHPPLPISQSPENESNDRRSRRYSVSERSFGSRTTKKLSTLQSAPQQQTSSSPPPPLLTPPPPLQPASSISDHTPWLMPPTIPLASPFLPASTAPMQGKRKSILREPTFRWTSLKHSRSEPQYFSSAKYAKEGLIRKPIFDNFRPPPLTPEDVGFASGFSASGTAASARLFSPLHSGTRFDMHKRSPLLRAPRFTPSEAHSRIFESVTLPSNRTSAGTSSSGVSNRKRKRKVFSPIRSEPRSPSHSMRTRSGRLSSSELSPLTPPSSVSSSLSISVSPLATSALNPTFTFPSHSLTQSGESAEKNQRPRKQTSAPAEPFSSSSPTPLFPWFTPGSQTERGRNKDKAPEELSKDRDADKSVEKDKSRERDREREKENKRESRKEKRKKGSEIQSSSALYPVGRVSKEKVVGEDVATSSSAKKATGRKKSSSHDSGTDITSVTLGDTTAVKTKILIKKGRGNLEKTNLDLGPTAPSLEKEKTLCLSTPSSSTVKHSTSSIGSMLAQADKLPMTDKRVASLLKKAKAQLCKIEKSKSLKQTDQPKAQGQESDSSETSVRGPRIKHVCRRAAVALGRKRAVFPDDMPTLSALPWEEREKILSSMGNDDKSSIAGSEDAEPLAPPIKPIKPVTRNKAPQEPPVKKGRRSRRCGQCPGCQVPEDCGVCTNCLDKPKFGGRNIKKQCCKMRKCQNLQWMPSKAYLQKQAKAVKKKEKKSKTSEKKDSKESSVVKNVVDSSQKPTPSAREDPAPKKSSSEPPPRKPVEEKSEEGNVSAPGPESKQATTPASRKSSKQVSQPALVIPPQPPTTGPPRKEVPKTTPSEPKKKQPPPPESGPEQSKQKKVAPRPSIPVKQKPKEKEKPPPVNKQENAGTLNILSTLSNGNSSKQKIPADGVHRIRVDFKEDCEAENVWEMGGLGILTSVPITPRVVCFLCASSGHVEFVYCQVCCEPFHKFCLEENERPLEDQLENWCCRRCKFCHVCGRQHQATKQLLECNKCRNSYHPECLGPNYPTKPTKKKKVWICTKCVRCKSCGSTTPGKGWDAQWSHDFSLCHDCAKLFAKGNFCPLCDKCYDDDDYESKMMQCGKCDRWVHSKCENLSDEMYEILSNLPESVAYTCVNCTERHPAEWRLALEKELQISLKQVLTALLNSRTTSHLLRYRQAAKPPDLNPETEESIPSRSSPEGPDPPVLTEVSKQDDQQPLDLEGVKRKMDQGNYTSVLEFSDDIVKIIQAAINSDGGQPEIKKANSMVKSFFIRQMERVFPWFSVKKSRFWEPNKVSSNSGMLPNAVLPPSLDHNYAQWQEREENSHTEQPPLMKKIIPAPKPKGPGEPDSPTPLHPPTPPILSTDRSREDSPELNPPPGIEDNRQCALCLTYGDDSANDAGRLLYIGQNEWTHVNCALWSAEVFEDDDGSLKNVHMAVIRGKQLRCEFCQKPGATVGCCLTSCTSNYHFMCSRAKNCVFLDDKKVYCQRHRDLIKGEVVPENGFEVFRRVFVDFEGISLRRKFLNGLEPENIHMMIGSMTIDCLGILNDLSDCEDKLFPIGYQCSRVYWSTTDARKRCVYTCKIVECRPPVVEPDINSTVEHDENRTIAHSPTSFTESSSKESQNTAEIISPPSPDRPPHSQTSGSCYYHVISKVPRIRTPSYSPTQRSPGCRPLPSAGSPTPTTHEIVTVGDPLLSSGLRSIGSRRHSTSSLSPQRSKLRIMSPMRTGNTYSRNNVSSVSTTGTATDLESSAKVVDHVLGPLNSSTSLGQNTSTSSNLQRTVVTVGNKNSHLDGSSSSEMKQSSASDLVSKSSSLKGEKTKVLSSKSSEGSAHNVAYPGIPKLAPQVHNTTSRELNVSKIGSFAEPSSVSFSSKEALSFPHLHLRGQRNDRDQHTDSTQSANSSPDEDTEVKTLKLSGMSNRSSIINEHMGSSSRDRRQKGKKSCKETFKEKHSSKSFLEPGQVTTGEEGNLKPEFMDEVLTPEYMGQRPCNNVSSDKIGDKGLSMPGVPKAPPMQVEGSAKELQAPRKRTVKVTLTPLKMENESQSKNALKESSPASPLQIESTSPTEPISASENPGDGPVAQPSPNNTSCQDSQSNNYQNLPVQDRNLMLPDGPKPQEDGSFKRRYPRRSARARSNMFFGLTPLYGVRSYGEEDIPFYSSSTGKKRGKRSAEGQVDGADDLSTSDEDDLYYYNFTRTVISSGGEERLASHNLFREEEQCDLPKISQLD", "sequence (Q03164 2719-3969 limits assumed)": "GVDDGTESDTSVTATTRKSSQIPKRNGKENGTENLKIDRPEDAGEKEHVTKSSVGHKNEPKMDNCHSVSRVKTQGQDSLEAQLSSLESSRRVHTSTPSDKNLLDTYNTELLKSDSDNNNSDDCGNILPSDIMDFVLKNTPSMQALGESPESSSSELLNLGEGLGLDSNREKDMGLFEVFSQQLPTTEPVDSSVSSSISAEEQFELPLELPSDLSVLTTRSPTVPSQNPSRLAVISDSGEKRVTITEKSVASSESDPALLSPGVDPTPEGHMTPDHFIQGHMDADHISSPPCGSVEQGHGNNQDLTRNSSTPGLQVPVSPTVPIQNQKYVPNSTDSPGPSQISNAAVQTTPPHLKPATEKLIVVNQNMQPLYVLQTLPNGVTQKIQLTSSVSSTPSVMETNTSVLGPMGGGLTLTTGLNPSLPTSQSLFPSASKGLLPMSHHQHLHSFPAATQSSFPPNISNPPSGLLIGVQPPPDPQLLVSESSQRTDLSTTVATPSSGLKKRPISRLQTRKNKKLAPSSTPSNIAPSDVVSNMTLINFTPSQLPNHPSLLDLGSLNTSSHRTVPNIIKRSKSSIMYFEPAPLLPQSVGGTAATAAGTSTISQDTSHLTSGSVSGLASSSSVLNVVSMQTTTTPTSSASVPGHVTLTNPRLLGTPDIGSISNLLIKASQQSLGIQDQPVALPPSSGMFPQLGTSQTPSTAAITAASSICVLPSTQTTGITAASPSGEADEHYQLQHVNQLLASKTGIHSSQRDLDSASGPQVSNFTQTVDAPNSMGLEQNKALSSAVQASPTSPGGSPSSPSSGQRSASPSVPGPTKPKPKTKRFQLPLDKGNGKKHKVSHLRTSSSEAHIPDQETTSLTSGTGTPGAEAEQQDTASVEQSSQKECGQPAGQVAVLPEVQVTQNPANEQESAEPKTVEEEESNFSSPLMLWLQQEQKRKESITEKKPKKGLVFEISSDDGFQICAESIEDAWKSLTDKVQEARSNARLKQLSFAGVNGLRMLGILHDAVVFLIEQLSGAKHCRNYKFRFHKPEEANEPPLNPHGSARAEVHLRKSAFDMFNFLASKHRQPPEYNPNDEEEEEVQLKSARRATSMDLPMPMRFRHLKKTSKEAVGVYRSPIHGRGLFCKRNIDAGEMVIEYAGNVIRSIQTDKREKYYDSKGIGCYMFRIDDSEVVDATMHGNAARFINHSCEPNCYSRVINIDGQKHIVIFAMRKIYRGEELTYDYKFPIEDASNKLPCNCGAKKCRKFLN", "experiment": "Inhibition of GST-tagged human MLL1 (1147 to 1203 residues) expressed in Escherichia coli BL21 cells incubated for 30 mins by fluorescence polarization assay", "how_it_was_run": "(§1)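 Competition fluorescence polarization assay. CXXC domain protein is held at 2× its own KD. All domains are expressed and purified by the same method. Standard deviations come from three separate measurements.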"}, "[2]": {"experiment": "Inhibition of GST-tagged human MLL1 Cys1188Ala mutant (1147 to 1203 residues) expressed in Escherichia coli BL21 cells incubated for 30 mins by fluorescence polarization assay"}, "[3]": {"molecular_target": "T1, Lysine-specific demethylase 2B (Homo sapiens, UniProt Q8NHM5)", "T1 sequence (Q8NHM5 whole entry)": "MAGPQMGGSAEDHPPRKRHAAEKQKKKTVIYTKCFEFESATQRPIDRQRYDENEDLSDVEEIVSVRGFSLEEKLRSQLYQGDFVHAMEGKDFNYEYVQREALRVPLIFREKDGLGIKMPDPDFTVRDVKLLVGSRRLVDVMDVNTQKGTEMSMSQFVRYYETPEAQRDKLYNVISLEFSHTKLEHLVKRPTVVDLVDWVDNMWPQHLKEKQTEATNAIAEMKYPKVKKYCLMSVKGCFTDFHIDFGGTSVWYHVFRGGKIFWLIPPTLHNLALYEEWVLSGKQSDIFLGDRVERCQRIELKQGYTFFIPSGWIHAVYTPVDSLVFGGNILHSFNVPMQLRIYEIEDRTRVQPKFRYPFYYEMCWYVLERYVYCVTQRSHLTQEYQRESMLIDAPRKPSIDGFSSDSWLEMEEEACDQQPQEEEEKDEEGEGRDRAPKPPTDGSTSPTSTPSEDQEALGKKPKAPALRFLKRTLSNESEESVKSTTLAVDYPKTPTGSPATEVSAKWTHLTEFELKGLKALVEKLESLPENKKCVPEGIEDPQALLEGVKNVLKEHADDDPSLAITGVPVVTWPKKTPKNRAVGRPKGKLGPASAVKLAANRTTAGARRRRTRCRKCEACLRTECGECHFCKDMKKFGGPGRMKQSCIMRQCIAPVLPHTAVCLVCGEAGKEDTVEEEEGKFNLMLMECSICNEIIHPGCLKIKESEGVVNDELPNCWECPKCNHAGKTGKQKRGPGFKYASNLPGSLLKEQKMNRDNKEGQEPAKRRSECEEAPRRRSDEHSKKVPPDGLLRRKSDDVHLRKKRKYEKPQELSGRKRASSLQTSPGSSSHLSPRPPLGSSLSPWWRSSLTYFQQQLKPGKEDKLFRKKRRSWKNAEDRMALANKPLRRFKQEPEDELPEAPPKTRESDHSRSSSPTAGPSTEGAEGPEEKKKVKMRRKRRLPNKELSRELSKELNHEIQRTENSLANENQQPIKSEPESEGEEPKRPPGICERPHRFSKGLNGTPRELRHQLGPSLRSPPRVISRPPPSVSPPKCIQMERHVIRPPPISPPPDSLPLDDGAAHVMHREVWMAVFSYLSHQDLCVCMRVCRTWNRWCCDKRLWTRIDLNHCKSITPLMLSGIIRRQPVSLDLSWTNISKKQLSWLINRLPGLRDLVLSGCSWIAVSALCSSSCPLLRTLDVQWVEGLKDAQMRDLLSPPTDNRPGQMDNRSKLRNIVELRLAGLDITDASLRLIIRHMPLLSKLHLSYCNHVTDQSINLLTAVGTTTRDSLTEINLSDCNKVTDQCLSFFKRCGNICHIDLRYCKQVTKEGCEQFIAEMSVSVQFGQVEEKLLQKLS", "experiment": "Inhibition of GST-tagged human KDM2B (604 to 660 residues) expressed in Escherichia coli BL21 cells incubated for 30 mins by fluorescence polarization assay", "how_it_was_run": "as §1"}, "[4]": {"molecular_target": "T2, F-box/LRR-repeat protein 19 (Homo sapiens, UniProt Q6PCT2)", "T2 sequence (Q6PCT2 whole entry)": "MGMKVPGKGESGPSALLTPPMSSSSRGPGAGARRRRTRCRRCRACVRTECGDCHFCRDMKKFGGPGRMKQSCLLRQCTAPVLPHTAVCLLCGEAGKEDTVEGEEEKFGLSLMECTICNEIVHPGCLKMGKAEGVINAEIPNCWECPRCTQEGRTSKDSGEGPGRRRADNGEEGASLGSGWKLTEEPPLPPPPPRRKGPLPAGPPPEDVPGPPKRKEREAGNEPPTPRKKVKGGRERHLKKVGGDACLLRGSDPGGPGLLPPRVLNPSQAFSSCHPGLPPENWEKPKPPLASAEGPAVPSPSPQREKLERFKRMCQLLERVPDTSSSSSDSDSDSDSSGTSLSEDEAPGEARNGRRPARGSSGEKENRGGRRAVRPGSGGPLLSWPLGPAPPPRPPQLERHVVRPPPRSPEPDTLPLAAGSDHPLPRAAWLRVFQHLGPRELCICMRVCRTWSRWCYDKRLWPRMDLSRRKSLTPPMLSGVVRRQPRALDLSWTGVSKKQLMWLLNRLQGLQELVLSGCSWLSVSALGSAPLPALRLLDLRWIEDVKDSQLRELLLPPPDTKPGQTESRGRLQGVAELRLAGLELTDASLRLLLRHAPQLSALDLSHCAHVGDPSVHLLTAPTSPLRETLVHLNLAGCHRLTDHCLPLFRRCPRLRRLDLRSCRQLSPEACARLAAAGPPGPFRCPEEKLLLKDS", "experiment": "Inhibition of GST-tagged human FBXL19 (31 to 86 residues) expressed in Escherichia coli BL21 cells incubated for 30 mins by fluorescence polarization assay", "how_it_was_run": "as §1"}, "[5]": {"molecular_target": "T3, CXXC-type zinc finger protein 5 (Homo sapiens, UniProt Q7LFL8)", "T3 sequence (Q7LFL8 whole entry)": "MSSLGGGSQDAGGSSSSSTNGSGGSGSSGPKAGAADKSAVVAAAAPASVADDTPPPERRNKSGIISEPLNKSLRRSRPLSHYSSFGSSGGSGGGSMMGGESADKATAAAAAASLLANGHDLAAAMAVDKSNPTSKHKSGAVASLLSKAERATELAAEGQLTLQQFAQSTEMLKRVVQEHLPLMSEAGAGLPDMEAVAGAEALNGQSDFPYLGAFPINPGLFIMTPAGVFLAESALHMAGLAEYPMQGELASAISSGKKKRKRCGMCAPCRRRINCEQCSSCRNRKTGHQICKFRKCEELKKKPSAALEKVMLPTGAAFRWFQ", "experiment": "Inhibition of GST-tagged human CXXC5 (255 to 305 residues) expressed in Escherichia coli BL21 cells incubated for 30 mins by fluorescence polarization assay", "how_it_was_run": "as §1"}}, "data": [{"compound": "C=CC(=O)N1CCC(C(=O)NS(=O)(=O)c2ccccc2)(c2ccccc2)CC1", "values": [{"measurement": "IC50", "setting": "[1]", "value": 46, "unit": "µM"}, {"measurement": "IC50", "setting": "[2]", "value": 52, "unit": "µM"}, {"measurement": "IC50", "setting": "[3]", "value": 35, "unit": "µM"}, {"measurement": "IC50", "setting": "[4]", "value": 21.7, "unit": "µM"}, {"measurement": "IC50", "setting": "[5]", "value": 53, "unit": "µM"}]}, {"compound": "C=CC(=O)N1CCC(c2ccccc2)(c2nnn[nH]2)CC1", "values": [{"measurement": "IC50", "setting": "[1]", "value": 4.9, "unit": "µM"}, {"measurement": "IC50", "setting": "[2]", "value": 20, "unit": "µM"}, {"measurement": "IC50", "setting": "[3]", "value": 8.3, "unit": "µM"}, {"measurement": "IC50", "setting": "[4]", "value": 3.1, "unit": "µM"}, {"measurement": "IC50", "setting": "[5]", "value": 28, "unit": "µM"}]}, {"compound": "C=CC(=O)N1CCC(C(=O)O)(c2ccc(OCC)cc2)CC1", "values": [{"measurement": "IC50", "setting": "[1]", "value": 3.3, "unit": "µM"}, {"measurement": "IC50", "setting": "[2]", "value": 15.4, "unit": "µM"}, {"measurement": "IC50", "setting": "[3]", "value": 3.6, "unit": "µM"}, {"measurement": "IC50", "setting": "[4]", "value": 2.4, "unit": "µM"}, {"measurement": "IC50", "setting": "[5]", "value": 16.2, "unit": "µM"}]}, {"compound": "C=CC(=O)N1CCC(C(=O)O)(c2ccccc2)CC1", "values": [{"measurement": "IC50", "setting": "[1]", "value": 7.1, "unit": "µM"}, {"measurement": "IC50", "setting": "[2]", "value": 3.6, "unit": "µM"}, {"measurement": "IC50", "setting": "[3]", "value": 6.4, "unit": "µM"}, {"measurement": "IC50", "setting": "[4]", "value": 1.8, "unit": "µM"}, {"measurement": "IC50", "setting": "[5]", "value": 4.8, "unit": "µM"}]}, {"compound": "C=CC(=O)N1CCC(c2ccc(OCC)cc2)(c2nnn[nH]2)CC1", "values": [{"measurement": "IC50", "setting": "[1]", "value": 22, "unit": "µM"}, {"measurement": "IC50", "setting": "[2]", "value": 104, "unit": "µM"}, {"measurement": "IC50", "setting": "[3]", "value": 30, "unit": "µM"}, {"measurement": "IC50", "setting": "[4]", "value": 10.9, "unit": "µM"}, {"measurement": "IC50", "setting": "[5]", "value": 131, "unit": "µM"}]}, {"compound": "C=CC(=O)N1CCC(c2ccc(OC)cc2)(c2nnn[nH]2)CC1", "values": [{"measurement": "IC50", "setting": "[1]", "value": 15, "unit": "µM"}, {"measurement": "IC50", "setting": "[2]", "value": 59, "unit": "µM"}, {"measurement": "IC50", "setting": "[3]", "value": 32, "unit": "µM"}, {"measurement": "IC50", "setting": "[4]", "value": 8.9, "unit": "µM"}, {"measurement": "IC50", "setting": "[5]", "value": 56, "unit": "µM"}]}, {"compound": "C=CC(=O)N1CCC(C(=O)O)(c2ccc(Cl)cc2)CC1", "values": [{"measurement": "IC50", "setting": "[1]", "value": 41, "unit": "µM"}, {"measurement": "IC50", "setting": "[2]", "value": 108, "unit": "µM"}, {"measurement": "IC50", "setting": "[3]", "value": 53, "unit": "µM"}, {"measurement": "IC50", "setting": "[4]", "value": 31, "unit": "µM"}, {"measurement": "IC50", "setting": "[5]", "value": 53, "unit": "µM"}]}, {"compound": "C=CC(=O)N1CCC(C(=O)O)(c2ccc(OC)cc2)CC1", "values": [{"measurement": "IC50", "setting": "[1]", "value": 43, "unit": "µM"}, {"measurement": "IC50", "setting": "[2]", "value": 51, "unit": "µM"}, {"measurement": "IC50", "setting": "[3]", "value": 53, "unit": "µM"}, {"measurement": "IC50", "setting": "[4]", "value": 17, "unit": "µM"}, {"measurement": "IC50", "setting": "[5]", "value": 47, "unit": "µM"}]}, {"compound": "C=CC(=O)N1CCC(c2cccc(OCC)c2)(c2nnn[nH]2)CC1", "values": [{"measurement": "IC50", "setting": "[1]", "value": 7.7, "unit": "µM"}, {"measurement": "IC50", "setting": "[2]", "value": 43, "unit": "µM"}, {"measurement": "IC50", "setting": "[3]", "value": 9.4, "unit": "µM"}, {"measurement": "IC50", "setting": "[4]", "value": 2.6, "unit": "µM"}, {"measurement": "IC50", "setting": "[5]", "value": 40, "unit": "µM"}]}]}
